The list is not random: actives were taken first. Their share in the collection is about 1.9%.
M5 ag: agonists of human muscarinic M5 receptor (CHRM5). P08912. CHO-K1 hM5 cells, Fluo-8 calcium fluorescence; 0% DMSO wells, 100% maximal acetylcholine response. activation, % at 3 µM. 360,000 compounds, 0.19% hits. AID 624037;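 active = activation above the run's mean over test compounds plus 3 SD, cut at about 23% in these data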;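 also: signal is peak over basal fluorescence ratio across the kinetic read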
Target sequence (P08912 whole entry, looked up): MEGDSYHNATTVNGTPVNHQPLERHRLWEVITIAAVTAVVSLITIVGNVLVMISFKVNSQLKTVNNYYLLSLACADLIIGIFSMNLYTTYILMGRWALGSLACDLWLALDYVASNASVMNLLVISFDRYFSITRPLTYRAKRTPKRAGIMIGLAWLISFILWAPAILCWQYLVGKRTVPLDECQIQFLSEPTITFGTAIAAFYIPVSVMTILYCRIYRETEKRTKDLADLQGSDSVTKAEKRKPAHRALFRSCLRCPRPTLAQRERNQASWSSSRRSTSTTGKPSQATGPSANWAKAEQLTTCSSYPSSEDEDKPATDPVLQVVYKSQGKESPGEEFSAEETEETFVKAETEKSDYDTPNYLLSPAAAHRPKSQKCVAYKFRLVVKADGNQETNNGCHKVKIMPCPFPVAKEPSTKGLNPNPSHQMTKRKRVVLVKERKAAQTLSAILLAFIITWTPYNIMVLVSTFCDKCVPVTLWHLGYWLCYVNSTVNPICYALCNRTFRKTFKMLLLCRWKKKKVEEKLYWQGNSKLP
M4 antag: antagonists of human muscarinic M4 receptor (CHRM4); CHO-hM4 cells, ACh EC80, Fluo-8 calcium fluorescence; inhibition, % at 3 µM; 360,000 compounds, 0.73% hits; AID 624125;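 active = inhibition above its plate's cutoff, the mean inhibition of sample wells plus 3 SD, cut at about 27% in these data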;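 also: 0% = acetylcholine EC80 with DMSO and 100% = DMSO without agonist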
CHRM4 agonist: CHRM4 agonism in calcium assay; P08173; CHO-K1 hM4/Gqi5, Fluo-8 calcium fluorescence; vehicle 0%, full acetylcholine response 100%; activation, % at 3 µM; 360,000 compounds, 0.14% hits; AID 624127;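 active = activation above the run mean over all test wells plus 3 SD, cut at about 32% in these data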;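 also: peak over basal fluorescence ratio per well then scaled between controls; 0% = DMSO wells and 100% = acetylcholine at EC100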
CHRM5 antagonist: CHRM5 antagonism in calcium assay; P08912; CHO-hM5 cells, Fluo-8 calcium fluorescence, ACh EC80; inhibition, % at 3 µM; 360,000 compounds, 0.59% hits;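 active = inhibition above a per-plate cutoff, the mean of that plate's test compounds plus 3 SD, cut at about 27% in these data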;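 also: 0% = acetylcholine EC80 with DMSO and 100% = DMSO without agonist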
M4 PAM: potentiates acetylcholine response at human M4 receptor | P08173 | CHO-K1 hM4/Gqi5, Fluo-8 calcium fluorescence, ACh EC20; 0% = ACh EC20, 100% = maximal ACh | activation, % at 3 µM | 360,000 compounds, 0.4% hits | AID 624126;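 active = activation above its plate's cutoff, the mean activation of sample wells plus 3 SD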
M5 PAM: CHRM5 positive allosteric modulation; AID 624038; 360,000 compounds, 0.3% hits; CHO-K1 hM5, Fluo-8 calcium, ACh EC20 PAM; 0% = ACh EC20, 100% = ACh EC100; activation, % at 3 µM;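 active = activation above the run cutoff, the mean activation of all test compounds plus 3 SD, cut at about 18% in these data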
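system = human M5 receptor in CHO-K1 cells | reagent = EC20 acetylcholine as agonist stimulus | compound dosing = single-point, 3 µM nominal | incubation = Fluo-8 loading 80 min at 37 °C plus 30 min room temperature | detection = Fluo-8 calcium dye fluorescence, kinetic read | benchmarks = low control EC20 acetylcholine (0%), high control EC100 acetylcholine (100%)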
The depositor's hits bear a star.

SMILES	M5 ag	M4 antag	CHRM4 agonist	CHRM5 antagonist	M4 PAM	M5 PAM
CC(C)n1nc(C(=O)OCC(=O)N2CC(=O)Nc3ccccc32)c2ccccc2c1=O	3.5	-16.9	1.8	1.6	19.6*	2.5
CC(=O)Nc1ccc(-c2ccnc3c2CC(C(=O)Nc2cccc(Oc4ccccc4)c2)O3)cc1 (stereo unspecified)	1.2	-7.3	6.0	-7.4	-2.5	-4.6
COc1c(Br)cc(Br)cc1C(=O)Nc1ccccc1N1CCCC1	-3.7	4.5	-0.1	-0.6	-3.9	3.6
CC1CCCCC1NC1=NCCS1 (stereo unspecified)	-8.3	1.7	0.3	2.2	-0.6	2.4
CN1CCC(OC2c3ccccc3CCc3ccccc32)CC1	-2.4	99.3*	2.7	99.2*	-12.3	-20.0
CC(=O)Nc1ccc(C=NNc2ccc(S(=O)(=O)Nc3ccccc3C(=O)O)cc2[N+](=O)[O-])cc1	1.6	-10.2	0.2	10.8	4.2	-8.2
Nc1ncnc2c1ncn2[C@@H]1O[C@H](COP(=O)(O)OP(=O)(O)OP(=O)(O)O)[C@@H](O)[C@H]1O	46.4*	-12.2	95.6*	-0.9	10.1	-6.0
COc1ccc(Cl)cc1Cn1c(C)c(C(=O)NCc2ccc(C#N)cc2)sc1=O	5.0	12.2	7.0	3.0	-15.8	-10.2
COc1cc([C@@H]2c3cc4c(cc3[C@H](O)[C@H]3COC(=O)[C@H]23)OCO4)cc(OC)c1OC	0.8	55.4*	1.6	4.5	-16.4	-13.8
O=C1NC[C@@H](CCCCN2C[C@H](Cc3ccc(O)cc3)N(Cc3ccccc3)C(=O)C2=O)N(CCC2CCCCC2)C1=O	-3.5	-6.4	0.9	0.5	9.6	2.0
CC(=O)C1=C(c2ccccc2)NC(=S)NC1c1ccc(O)c(O)c1 (stereo unspecified)	8.8	-0.7	-0.2	3.4	-4.0	25.7*
COc1ccc(NS(=O)(=O)c2cccc(NC(=O)c3ccc(Cl)nc3)c2)cc1	5.0	23.8	15.1	35.3*	-11.7	-18.4
CCOc1ccc(NC(=O)Nc2cccc(C(=O)O)c2)cc1	-4.1	8.4	6.1	5.2	4.5	-0.8
Cc1ccccc1-n1c(O)c(/C=N/N2CCCCC2c2cccnc2)c(=O)[nH]c1=O (stereo unspecified)	12.4	-5.7	1.4	2.5	24.2*	29.5*
CC(=NO)c1ccc2c(c1)C(=NO)c1ccccc1-2	-0.5	4.4	0.2	3.7	-4.6	-8.6
COc1ccc(CNCc2cn(-c3cccc(F)c3)nc2-c2ccc(C)o2)cc1	5.6	34.1*	4.0	-3.5	7.4	-1.1
Cc1ccccc1NS(=O)(=O)c1ccc(NC(=O)c2ccco2)cc1	-1.9	-8.8	4.5	-14.4	-3.0	28.1*
COc1ccc(/C=C/c2ccc3ccccc3[n+]2C)cc1OC	-6.9	-16.9	1.2	-0.2	-3.5	-3.8
CCn1c(SCC(=O)Nc2ccccc2)nc2c1c(=O)n(C)c(=O)n2C	2.2	6.9	1.6	1.4	-3.8	18.3*
Nc1ccccc1SC1CC(=O)N(c2ccc(Cl)c(Cl)c2)C1=O (stereo unspecified)	3.1	14.5	14.6	27.8*	-16.4	-14.6
N#C/C(=C\c1coc2ccc(O)cc2c1=O)C(=O)Nc1nc2ccccc2s1	104.5*	39.5*	67.2*	48.1*	-38.2	-28.1
COc1ccc(NC(=O)Nc2ccc3c(c2)N(C)C(=O)CS3)cc1OC	3.1	-10.3	16.6	4.1	-0.7	-13.2
Cc1ccccc1Cn1c(C)c(C(=O)NCc2cccc(Cl)c2)sc1=O	1.0	-9.1	6.0	5.8	-6.0	-7.2
CCCCCNC(=O)C1C(=O)Nc2ccccc2C(=O)N1c1ccc(OC)cc1 (stereo unspecified)	1.1	-4.6	3.6	-6.6	10.2	7.4
CC(C)C[C@H]1CNC(=S)N1CC1CCN(CC2CCC(C(C)(C)C)CC2)CC1 (stereo partly specified)	-3.2	50.5*	4.4	35.3*	-16.8	-19.7
SMILES	M5 ag	M4 antag	CHRM4 agonist	CHRM5 antagonist	M4 PAM	M5 PAM
CC(=O)Nc1ccc(/C(C)=N/Nc2nc(Nc3cccc4ccccc34)nc(N3CCOCC3)n2)cc1	32.1*	20.1	18.4	10.1	-4.5	-4.8
Cc1ccc(-c2nc3c(Cl)cc(C(F)(F)F)cn3c2Cc2ccccc2)cc1	-0.1	-20.2	-0.6	-5.5	5.1	-2.1
CCC1=NN(C(=O)c2ccc(Br)cc2)C(O)(c2ccc(C)cc2)C1 (stereo unspecified)	-2.5	-16.1	0.3	-5.2	21.5*	-3.5
COc1ccccc1C(=O)Nc1ccnn1C1CCN(C2CCCCC2)CC1	-1.2	8.3	1.1	1.9	-3.3	-4.2
Nc1c(C(=O)CSc2n[nH]c(-c3ccccc3Br)n2)c(=O)[nH]c(=O)n1C1CC1	-0.4	0.1	0.0	-0.5	1.2	-0.8
CCCn1c(-c2ccncc2)n[nH]c1=S	1.4	-3.9	2.2	-0.5	6.9	21.9*
Cc1ccc(C(CC(=O)O)NC(=O)CN2C(=O)c3ccccc3C2=O)cc1 (stereo unspecified)	-3.1	-0.1	1.3	6.2	-1.9	4.8
COc1cccc(/C=C/C(=O)OCCN2C(=O)c3ccccc3C2=O)c1	0.2	-16.8	14.5	3.5	-6.5	-10.0
Cc1cc(C)nc(/N=C(\N)Nc2cccc(OCc3ccccc3)c2)n1	38.9*	68.3*	81.4*	29.1*	-17.0	-31.8
O=C(Nc1nnc([C@@H]2O[C@H](CO)[C@@H](O)[C@H]2O)s1)Nc1ccccc1C(F)(F)F	0.1	-2.7	0.1	-4.8	4.7	1.7
O=C1C=C(c2c(O)ccc3ccccc23)c2ccccc2C1=O	-3.1	47.4*	19.9	17.3	-6.7	-4.5
COc1cc(C(=O)C(=O)N2CCN(c3ccccc3)CC2)cc2ccccc12	0.5	-18.5	5.1	-18.9	3.5	18.5*
Cc1ccc(Nc2ncc3c(n2)CC(c2ccco2)CC3=O)c(C)c1 (stereo unspecified)	-1.7	1.3	0.0	-4.3	28.6*	5.0
CNc1ccc(Br)cc(C(=O)/C=C/c2ccc(Cl)cc2Cl)c1=O	6.3	44.0*	7.6	18.4	4.0	12.1
C[C@H]1CN([C@@H](C)CO)C(=O)CCCn2nncc2CO[C@H]1CN(C)C(=O)Nc1cccc(Oc2ccccn2)c1	1.6	0.1	0.2	-0.4	-0.3	2.5
COCc1nc2sc3c(c2c(=O)[nH]1)CCCC3	0.9	-5.7	10.0	13.2	-6.8	-12.7
COc1ccc(C(=O)n2cnc3ccccc32)cc1	1.1	-21.1	0.3	-1.6	14.3*	2.9
Cc1c(O)nc(SCC(=O)Nc2ccc3c4c(cccc24)CC3)n(-c2ccccc2)c1=O	-2.3	10.8	1.9	2.2	-0.2	2.3
